In ChEMBL document CHEMBL1629574, “Novel chimeric beta-lactamase CTX-M-64, a hybrid of CTX-M-15-like and CTX-M-14 beta-lactamases, found in a Shigella sonnei strain resistant to various oxyimino-cephalosporins, including ceftazidime” (Antimicrob Agents Chemother, 2009) one finds MIC data, which are given here for one molecule.

Molecules are shown by their SMILES. Converted amounts (≈) assume the structure as drawn.

What all share (assay type): functional
Test [1] concerns Shigella sonnei. The experiment in a line: Antimicrobial activity against Shigella sonnei UIH-1 expressing beta-lactamase CTX-M-64 by disk diffusion method. In a few lines: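 Non-β-lactam susceptibility determined by CLSI disk diffusion on the clinical isolate. Categories assigned by CLSI criteria.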
Test [2] has as its system Escherichia coli. The experiment in a line: Antimicrobial activity against Escherichia coli XL-1 Blue harboring beta-lactamase CTx-M-64transconjugant by disk diffusion method in presence of beta-lactamase inhibitor Sulbactam.
Test [3] deals with Shigella sonnei. The experiment in a line: Antimicrobial activity against Shigella sonnei UIH-1 expressing beta-lactamase CTX-M-64 by disk diffusion method in presence of beta-lactamase inhibitor Sulbactam.
Test [4] relates to Escherichia coli. Briefly: Antimicrobial activity against Escherichia coli XL-1 Blue transconjugant harboring beta-lactamase CTX-M-64 by disk diffusion method. In a few lines: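 Non-β-lactam agents were tested by CLSI disk diffusion. Susceptibility categories were assigned by CLSI criteria.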

For `CCN1CCN(C(=O)N[C@@H](C(=O)N[C@@H]2C(=O)N3C(C(=O)O)=C(CSc4nnnn4C)CS[C@H]23)c2ccc(O)cc2)C(=O)C1=O` [CEFOPERAZONE], the MIC was 8 µg/mL (≈ 12.4 µM) in the test with Shigella sonnei [1], over 32 µg/mL in the test on Escherichia coli [2], 8 µg/mL in the test on Shigella sonnei [3] and over 32 µg/mL in the test with Escherichia coli [4].
